In ChEMBL document CHEMBL1137035, “New DNA binding ligands as a model of chromomycin A3” (Bioorg Med Chem Lett, 2004) one finds IC50 data, which are given here for 8 compounds.

What all share (type): nucleic-acid assay
The test system of assay [1] is Nucleic Acid. As to the kind of experiment: Inhibitory concentration required to displace DNA-bound ethidium bromide molecules bound to CA12 (5''-CGCGAATTCGCG)2; NI denotes no inhibition. In a few lines:
(§1)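 Ethidium bromide displacement at 25 °C: duplex DNA (1 μM) and ethidium bromide (1 μM) in 20 mM Tris–HCl, pH 8.0, containing 1 mM MgCl2. Ligand titrated from 0 to 10 μM. Fluorescence read at λex 546 nm, λem 590 nm. IC50 is the concentration displacing 50% of DNA-bound ethidium, expressed as the dimer complex except for Hoechst 33258.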

The test system of assay [2] is Nucleic Acid. Nature of the assay: Inhibitory concentration required to displace DNA-bound ethidium bromide molecules bound to CT12 (5''-CGTAGCGCTACG)2; NI denotes no inhibition. In short, it runs like this: as §1
The subject of assay [3] is Nucleic Acid. As to the kind of experiment: Inhibitory concentration required to displace DNA-bound ethidium bromide molecules bound to CA12 (5''-CGCGAATTCGCG)2. In a few lines:
as §1

Assay [4] concerns Nucleic Acid. Nature of the assay: Inhibitory concentration required to displace DNA-bound ethidium bromide molecules bound to CT12 (5''-CGTAGCGCTACG)2. In short, it runs like this:
as §1

In assay [5] the test system is Nucleic Acid. As to the kind of experiment: Inhibitory concentration required to displace one of two DNA-bound ethidium bromide molecules bound to CT12 (5''-CGTAGCGCTACG)2. In short, it runs like this:
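Ethidium bromide displacement at 25 °C. CT12 duplex (1 μM) and ethidium bromide (1 μM) in 20 mM Tris–HCl, pH 8.0, with 1 mM MgCl2. Ligand titrated from 0 to 10 μM. Fluorescence read at λex 546 nm, λem 590 nm. IC50 is the concentration that displaces 50% of DNA-bound ethidium, expressed as dimer complex.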

Turning to `C[C@H]1CC(=O)c2c(cc3cc(O)cc(O)c3c2O)C1`, the IC50 result with Nucleic Acid [1] and in the assay on Nucleic Acid [2] was “Not Active” throughout.

With `CCCCCC[C@@H]1C(=O)c2c(cc3cc(O)cc(O)c3c2O)C[C@H]1C`, the IC50 in the assay on Nucleic Acid [3] and with Nucleic Acid [4] was 3 µM throughout.

For `CCCCC/C=C1/C(=O)c2c(cc3cc(O)cc(O)c3c2O)C[C@H]1C`, the IC50 in the assay with Nucleic Acid [3] and in the assay on Nucleic Acid [4] was 2.5 µM each time.

Consider `CCCCCC[C@H]1C(=O)c2c(cc3cc(O)cc(O)c3c2O)C[C@H]1C`, for which the values for the IC50 in the assay on Nucleic Acid [3] and in the assay with Nucleic Acid [4] were 2.5 µM and 3 µM, respectively.

Take `CCCCCC(O)C1C(=O)c2c(cc3cc(O)cc(O)c3c2O)C[C@H]1C` (stereo partly specified): the IC50 amounted to 4.5 µM in the assay with Nucleic Acid [3] and 6.5 µM in the assay on Nucleic Acid [4].

On to `CCCCCCC1C(=O)c2c(cc3cc(O)cc(O)c3c2O)C[C@H]1C` (stereo partly specified), for which the IC50 in the assay on Nucleic Acid [3] stood at 3 µM; in the assay with Nucleic Acid [4], 3.5 µM.

In the case of `CO[C@@H]1[C@H](O)C[C@@H](O[C@@H]2C[C@H](Oc3cc4cc5c(c(O)c4c(O)c3C)C(=O)[C@@H](O[C@H]3C[C@@H](O[C@H]4C[C@@H](O[C@H]6C[C@](C)(O)[C@@H](OC(C)=O)[C@H](C)O6)[C@H](O)[C@@H](C)O4)[C@H](O)[C@@H](C)O3)[C@H]([C@H](OC)C(=O)[C@@H](O)[C@@H](C)O)C5)O[C@H](C)[C@@H]2OC(C)=O)O[C@@H]1C` [CHROMOMYCIN A3], the IC50 is 9 µM in the assay with Nucleic Acid [3] and 3 µM in the assay on Nucleic Acid [5].

`CN1CCN(c2ccc3[nH]c(-c4ccc5[nH]c(-c6ccc(O)cc6)nc5c4)nc3c2)CC1` [HOECHST 33258]: the IC50 with Nucleic Acid [3] was 1 µM; with Nucleic Acid [4], > 20 µM.

Usually IC50 stands for the point on the concentration scale where inhibition reaches its midpoint. Higher therefore signals a need for much substance.
